In publication PMC11605132 (eClinicalMedicine, 2024):
Entries after “also recorded” stand apart in the source; their conditions may differ. Where two headings read alike, the source gives them in different places.

Experiments:
[1] = tested on: patients with AIS; experiment: Intracerebral hemorrhage on CT and MRI, AMFIS trial; type: in vivo, human; settings: Day 1 to Day 90
Procedure, shortened: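 Patients (20–90 years, new DWI lesion, treated within 24 h of onset) were randomized 2:1 to adrenomedullin or a D-mannitol placebo under double-blind conditions. Non-contrast CT was performed at 24 h and on Day 7, and MRI on Day 90.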

[2] = tested on: patients with AIS; experiment: NIHSS score, primary efficacy endpoint, AMFIS trial; type: in vivo, human
Procedure, shortened: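 Trained stroke neurologists scored NIHSS at baseline, 8, 24 and 72 h after infusion start, and on Day 7, keeping the same examiner per patient where possible. Least square means with 95% CI came from generalized estimating equations. Fixed effects were treatment, time point and treatment×time, with baseline NIHSS as covariate. The same model compared the pulsed and continuous-pulsed groups.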

[3] = tested on: patients with AIS; experiment: All adverse events, AMFIS phase II trial; type: in vivo, human
Procedure, shortened: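 Double-blind, 2:1 stratified block randomization by age (<75, 75–90 years) against a placebo vial of 50 mg D-mannitol. Patients were aged 20–90 with new DWI lesions and treated within 24 h of onset. AEs were monitored from infusion start to 3 days after the intervention ended, with close blood-pressure watch. Severity was graded on five levels (mild to death), and an independent committee judged causality.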

[4] = tested on: healthy volunteers; settings: cited from earlier work
[5] = type: in vivo; settings: human, plasma, 9 ng/kg/min, mean ± SD
[6] = patients receiving adrenomedullin, n=40

For `CC[C@H](C)[C@H](NC(=O)[C@H](CCC(N)=O)NC(=O)[C@H](Cc1c[nH]cn1)NC(=O)[C@H](C)NC(=O)[C@H](CC(C)C)NC(=O)[C@H](CCCCN)NC(=O)[C@H](CCC(N)=O)NC(=O)[C@@H](NC(=O)[C@@H](NC(=O)[C@@H]1CSSC[C@H](NC(=O)CNC(=O)[C@H](Cc2ccccc2)NC(=O)[C@H](CO)NC(=O)[C@H](CCCNC(=N)N)NC(=O)[C@H](CC(C)C)NC(=O)CNC(=O)[C@H](CCC(N)=O)NC(=O)[C@H](Cc2ccccc2)NC(=O)[C@H](CC(N)=O)NC(=O)[C@H](CC(N)=O)NC(=O)[C@H](CCSC)NC(=O)[C@H](CO)NC(=O)[C@H](CCC(N)=O)NC(=O)[C@H](CCCNC(=N)N)NC(=O)[C@@H](N)Cc2ccc(O)cc2)C(=O)N[C@@H](CCCNC(=N)N)C(=O)N[C@@H](Cc2ccccc2)C(=O)NCC(=O)N[C@@H]([C@@H](C)O)C(=O)N1)[C@@H](C)O)C(C)C)C(=O)N[C@@H](Cc1ccc(O)cc1)C(=O)N[C@@H](CCC(N)=O)C(=O)N[C@@H](Cc1ccccc1)C(=O)N[C@H](C(=O)N[C@@H](CC(=O)O)C(=O)N[C@@H](CCCCN)C(=O)N[C@@H](CC(=O)O)C(=O)N[C@@H](CCCCN)C(=O)N[C@@H](CC(=O)O)C(=O)N[C@@H](CC(N)=O)C(=O)N[C@H](C(=O)N[C@@H](C)C(=O)N1CCC[C@H]1C(=O)N[C@@H](CCCNC(=N)N)C(=O)N[C@@H](CO)C(=O)N[C@@H](CCCCN)C(=O)N[C@H](C(=O)N[C@@H](CO)C(=O)N1CCC[C@H]1C(=O)N[C@@H](CCC(N)=O)C(=O)NCC(=O)N[C@@H](Cc1ccc(O)cc1)C(N)=O)[C@@H](C)CC)C(C)C)[C@@H](C)O` [adrenomedullin], the “intracerebral hemorrhage on CT and MRI” value [1] was “no intracerebral hemorrhage was observed”, the “Intergroup difference in NIHSS changes, LSM (95% CI)” value ([2]; 7-day, AM minus placebo, GEE model) was 0.32 (−0.91–1.56) and the “NIHSS changes from pre-treatment, LSM (SE; 95% CI in text)” value (“NIHSS changes … (SE; 95% CI in text)” for short) ([2]; 7-day, AM n=40, GEE model) was −0.76. For the same molecule, the “Intergroup difference in NIHSS changes, LSM (95% CI)” value ([2]; 7-day, C/P-AM minus P-AM, GEE) was 0.67 (−0.64–1.98), the “NIHSS changes … (SE; 95% CI in text)” value ([2]; 7-day, C/P-AM, GEE, dose-finding analysis) was −0.42 and the “NIHSS changes … (SE; 95% CI in text)” value ([2]; 7-day, P-AM, GEE, dose-finding analysis) was −1.08. For the same molecule, the “Intergroup difference in NIHSS changes, LSM (95% CI)” value ([2]; 8-h, AM minus placebo, GEE model) was 0.25 (−0.24–0.74), the “Intergroup difference in NIHSS changes, LSM (95% CI)” value ([2]; 8-h, C/P-AM minus P-AM, GEE) was 0.52 (−0.12–1.16) and the “Intergroup difference in NIHSS changes, LSM (95% CI)” value ([2]; 24-h, AM minus placebo, GEE model) was 0.15 (−0.46–0.75). For the same molecule, the “Intergroup difference in NIHSS changes, LSM (95% CI)” value ([2]; 24-h, C/P-AM minus P-AM, GEE) was 0.62 (−0.29–1.53), the “Intergroup difference in NIHSS changes, LSM (95% CI)” value ([2]; 72-h, AM minus placebo, GEE model) was 0.35 (−0.93–1.63) and the “Intergroup difference in NIHSS changes, LSM (95% CI)” value ([2]; 72-h, C/P-AM minus P-AM, GEE) was 0.32 (−1.09–1.72). For the same molecule, the “mean change in the NIHSS score from pre-treatment to Day 7” value (“mean change in the NIHSS score” for short) ([2]; C/P-AM) was −0.45, the “median change in the NIHSS score from pre-treatment to Day 7” value (shortened to “median change in the NIHSS score”) ([2]; C/P-AM) was −0.5 and the “mean change in the NIHSS score” value ([2]; P-AM) was −1.05. The “median change in the NIHSS score” value ([2]; P-AM) was −1, the “efficacy on NIHSS scores” value ([2]; in vivo) was “not demonstrated” and the “mean change in the NIHSS score” value [2, 6] was −0.75. For the same molecule, the “median change in the NIHSS score” value [2, 6] was −1.00, the “patients with AEs, n (%, 95% CI)” value ([3]; C/P-AM) was 14 and the “patients with AEs, n (%, 95% CI)” value ([3]; P-AM) was 11. The “cases of drop in blood pressure” value ([3]; adrenomedullin group, n=40) was 10.0%, the “cases of low blood pressure” value ([3]; adrenomedullin group, n=40) was 2.5% and the “life-threatening AEs or death” value ([3]; first-half and second-half cohorts) was “No life-threatening AEs or death were reported”. For the same molecule, the Laboratory tests ([3]; in vivo) was “no clinically significant changes”, the tolerability ([3]; non-severe, non-embolic AIS) was “well tolerated” and the “SAEs related to the intervention” value [3, 6] was “Neither intervention-related serious adverse events nor severe adverse events were observed; also recorded: no “SAEs related to the intervention” were reported; also recorded: No SAEs were observed”. For the same molecule, the “Severe AEs (grade 3)” value [3, 6] was “observed only in the placebo group”, the half-life [4] was under 1 h and the “blood levels of adrenomedullin” value ([4]; dose of 9 ng/kg/min) was 0.01 to 0.02 ng/mL. The severe adverse events ([4]; healthy volunteers) was “no severe adverse events”, the Cmax ([5]; C/P-AM) was 0.061 ng/mL and the Cmax ([5]; P-AM) was 0.0442 ng/mL.
